What was measured:
Format in all cases: ADME, organism-based
[1] = Biodistribution in NMRI mouse urine at 3.7 MBq/mL, iv after 2 mins by gamma counting; conditions: in vivo
How it was run: (§1)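 Male NMRI mice (30-40 g) under isoflurane (1.5-2.5% in oxygen) got 0.1 mL of HPLC-purified tracer diluted with 0.9% NaCl to 3.7 MBq/mL (ethanol ≤10%) via tail vein. Mice were decapitated at 2 or 60 min p.i., and organs, blood and urine were weighed and γ-counted. Values are background-corrected %ID or %ID/g, with blood mass taken as 7% of body mass.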

[2] = Biodistribution in NMRI mouse urine at 3.7 MBq/mL, iv after 60 mins by gamma counting; conditions: in vivo, 1 h; how it was run: as §1
Kidney [3] = experiment: Biodistribution in NMRI mouse kidney at 3.7 MBq/mL, iv after 2 mins by gamma counting; conditions: in vivo; how it was run: as §1
Kidney [4] = experiment: Biodistribution in NMRI mouse kidney at 3.7 MBq/mL, iv after 60 mins by gamma counting; conditions: in vivo, 1 h; how it was run: as §1
Kidney [5] = experiment: Biodistribution in NMRI mouse kidney assessed per gram of tissue at 3.7 MBq/mL, iv after 60 mins by gamma counting; conditions: in vivo, 1 h; how it was run: as §1
Kidney [6] = experiment: Drug level in NMRI mouse kidney assessed as standard uptake value at 3.7 MBq/mL, iv after 2 mins by gamma counting; conditions: in vivo
How it was run: (§2)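 Male NMRI mice (30-40 g) were anaesthetised with isoflurane. Each received 0.1 mL of HPLC-purified tracer, diluted in 0.9% NaCl to 3.7 MBq/mL (ethanol ≤10%), via a tail vein. Mice were decapitated at 2 or 60 min. Organs were dissected, weighed and γ-counted with background correction. SUV = (organ cpm/organ weight)/(total recovered counts/body weight). Blood mass was taken as 7% of body mass.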

Kidney [7] = experiment: Drug level in NMRI mouse kidney assessed as standard uptake value at 3.7 MBq/mL, iv after 60 mins by gamma counting; conditions: in vivo, 1 h; how it was run: as §2
Liver [8] = experiment: Biodistribution in NMRI mouse liver at 3.7 MBq/mL, iv after 2 mins by gamma counting; conditions: in vivo; how it was run: as §1
Liver [9] = experiment: Biodistribution in NMRI mouse liver at 3.7 MBq/mL, iv after 60 mins by gamma counting; conditions: in vivo, 1 h; how it was run: as §1
Liver [10] = experiment: Biodistribution in NMRI mouse liver assessed per gram of tissue at 3.7 MBq/mL, iv after 2 mins by gamma counting; conditions: in vivo
Liver [11] = experiment: Biodistribution in NMRI mouse liver assessed per gram of tissue at 3.7 MBq/mL, iv after 60 mins by gamma counting; conditions: in vivo, 1 h; how it was run: as §1
Liver [12] = experiment: Drug level in NMRI mouse liver assessed as standard uptake value at 3.7 MBq/mL, iv after 2 mins by gamma counting; conditions: in vivo; how it was run: as §2
Liver [13] = experiment: Drug level in NMRI mouse liver assessed as standard uptake value at 3.7 MBq/mL, iv after 60 mins by gamma counting; conditions: in vivo, 1 h; how it was run: as §2
[14] = Biodistribution in NMRI mouse spleen/pancreas at 3.7 MBq/mL, iv after 2 mins by gamma counting; conditions: in vivo; how it was run: as §1
[15] = Biodistribution in NMRI mouse spleen/pancreas at 3.7 MBq/mL, iv after 60 mins by gamma counting; conditions: in vivo, 1 h; how it was run: as §1
[16] = Biodistribution in NMRI mouse spleen/pancreas assessed per gram of tissue at 3.7 MBq/mL, iv after 2 mins by gamma counting; conditions: in vivo; how it was run: as §1
[17] = Biodistribution in NMRI mouse spleen/pancreas assessed per gram of tissue at 3.7 MBq/mL, iv after 60 mins by gamma counting; conditions: in vivo, 1 h; how it was run: as §1
[18] = Drug level in NMRI mouse spleen/pancreas assessed as standard uptake value at 3.7 MBq/mL, iv after 2 mins by gamma counting; conditions: in vivo; how it was run: as §2
[19] = Drug level in NMRI mouse spleen/pancreas assessed as standard uptake value at 3.7 MBq/mL, iv after 60 mins by gamma counting; conditions: in vivo, 1 h; how it was run: as §2
Lung [20] = experiment: Biodistribution in NMRI mouse lung at 3.7 MBq/mL, iv after 2 mins by gamma counting; conditions: in vivo; how it was run: as §1
Lung [21] = experiment: Biodistribution in NMRI mouse lung at 3.7 MBq/mL, iv after 60 mins by gamma counting; conditions: in vivo, 1 h; how it was run: as §1
Lung [22] = experiment: Biodistribution in NMRI mouse lung assessed per gram of tissue at 3.7 MBq/mL, iv after 2 mins by gamma counting; conditions: in vivo; how it was run: as §1
Lung [23] = experiment: Biodistribution in NMRI mouse lung assessed per gram of tissue at 3.7 MBq/mL, iv after 60 mins by gamma counting; conditions: in vivo, 1 h; how it was run: as §1
Lung [24] = experiment: Drug level in NMRI mouse lung assessed as standard uptake value at 3.7 MBq/mL, iv after 2 mins by gamma counting; conditions: in vivo; how it was run: as §2
Heart [25] = experiment: Biodistribution in NMRI mouse heart assessed per gram of tissue at 3.7 MBq/mL, iv after 2 mins by gamma counting; conditions: in vivo; how it was run: as §1
Heart [26] = experiment: Drug level in NMRI mouse heart assessed as standard uptake value at 3.7 MBq/mL, iv after 2 mins by gamma counting; conditions: in vivo; how it was run: as §2
Intestine [27] = experiment: Biodistribution in NMRI mouse intestine at 3.7 MBq/mL, iv after 2 mins by gamma counting; conditions: in vivo; how it was run: as §1
Intestine [28] = experiment: Biodistribution in NMRI mouse intestine at 3.7 MBq/mL, iv after 60 mins by gamma counting; conditions: in vivo, 1 h; how it was run: as §1
Stomach [29] = experiment: Biodistribution in NMRI mouse stomach at 3.7 MBq/mL, iv after 2 mins by gamma counting; conditions: in vivo; how it was run: as §1
Stomach [30] = experiment: Biodistribution in NMRI mouse stomach at 3.7 MBq/mL, iv after 60 mins by gamma counting; conditions: in vivo, 1 h; how it was run: as §1
[31] = Biodistribution in NMRI mouse cerebrum at 3.7 MBq/mL, iv after 60 mins by gamma counting; conditions: in vivo, 1 h; how it was run: as §1
[32] = Biodistribution in NMRI mouse cerebrum assessed per gram of tissue at 3.7 MBq/mL, iv after 2 mins by gamma counting; conditions: in vivo; how it was run: as §1
[33] = Biodistribution in NMRI mouse cerebrum assessed per gram of tissue at 3.7 MBq/mL, iv after 60 mins by gamma counting; conditions: in vivo, 1 h; how it was run: as §1
[34] = Drug level in NMRI mouse cerebrum assessed as standard uptake value at 3.7 MBq/mL, iv after 2 mins by gamma counting; conditions: in vivo; how it was run: as §2
Cerebellum [35] = experiment: Biodistribution in NMRI mouse cerebellum at 3.7 MBq/mL, iv after 2 mins by gamma counting; conditions: in vivo; how it was run: as §1
Cerebellum [36] = experiment: Biodistribution in NMRI mouse cerebellum at 3.7 MBq/mL, iv after 60 mins by gamma counting; conditions: in vivo, 1 h; how it was run: as §1
Cerebellum [37] = experiment: Biodistribution in NMRI mouse cerebellum assessed per gram of tissue at 3.7 MBq/mL, iv after 2 mins by gamma counting; conditions: in vivo; how it was run: as §1
Cerebellum [38] = experiment: Biodistribution in NMRI mouse cerebellum assessed per gram of tissue at 3.7 MBq/mL, iv after 60 mins by gamma counting; conditions: in vivo, 1 h; how it was run: as §1
Cerebellum [39] = experiment: Drug level in NMRI mouse cerebellum assessed as standard uptake value at 3.7 MBq/mL, iv after 2 mins by gamma counting; conditions: in vivo; how it was run: as §2
Cerebellum [40] = experiment: Drug level in NMRI mouse cerebellum assessed as standard uptake value at 3.7 MBq/mL, iv after 60 mins by gamma counting; conditions: in vivo, 1 h; how it was run: as §2
Blood [41] = experiment: Biodistribution in NMRI mouse blood at 3.7 MBq/mL, iv after 2 mins by gamma counting; conditions: in vivo; how it was run: as §1
Blood [42] = experiment: Drug level in NMRI mouse blood assessed as standard uptake value at 3.7 MBq/mL, iv after 2 mins by gamma counting; conditions: in vivo; how it was run: as §2
Blood [43] = experiment: Drug level in NMRI mouse blood assessed as standard uptake value at 3.7 MBq/mL, iv after 60 mins by gamma counting; conditions: in vivo, 1 h; how it was run: as §2

CN(C)c1ccc2nc(-c3ccc([18F])cc3)sc2c1
Drug uptake [1]: 0.1%
Drug uptake [2]: 7.6%
Drug uptake (Kidney [3]): 8.5%
Drug uptake (Kidney [4]): 4.8%
Drug uptake (Kidney [5]): 6.5%
SUV (Kidney [6]): 4.3
SUV (Kidney [7]): 2.4
Drug uptake (Liver [8]): 41.9%
Drug uptake (Liver [9]): 18.9%
Drug uptake (Liver [10]): 18.9%
Drug uptake (Liver [11]): 8%
SUV (Liver [12]): 6.8
SUV (Liver [13]): 3
Drug uptake [14]: 1.5%
Drug uptake [15]: 0.3%
Drug uptake [16]: 5.5%
Drug uptake [17]: 1%
SUV [18]: 2
SUV [19]: 0.4
Drug uptake (Lung [20]): 2.2%
Drug uptake (Lung [21]): 0.6%
Drug uptake (Lung [22]): 8%
Drug uptake (Lung [23]): 1.9%
SUV (Lung [24]): 2.9
Drug uptake (Heart [25]): 7.4%
SUV (Heart [26]): 2.7
Drug uptake (Intestine [27]): 10%
Drug uptake (Intestine [28]): 28%
Drug uptake (Stomach [29]): 1.4%
Drug uptake (Stomach [30]): 1.2%
Drug uptake [31]: 0.65%
Drug uptake [32]: 8.84%
Drug uptake [33]: 1.94%
SUV [34]: 3.2
Drug uptake (Cerebellum [35]): 0.77%
Drug uptake (Cerebellum [36]): 0.22%
Drug uptake (Cerebellum [37]): 9.23%
Drug uptake (Cerebellum [38]): 2.24%
SUV (Cerebellum [39]): 3.35
SUV (Cerebellum [40]): 0.83
Drug uptake (Blood [41]): 2.8%
SUV (Blood [42]): 0.4
SUV (Blood [43]): 0.3
